Data published in ChEMBL document CHEMBL2311502, “Discovery of novel and ligand-efficient inhibitors of Plasmodium falciparum and Plasmodium vivax N-myristoyltransferase” (J Med Chem, 2013).
Calls of active or inactive are those of the source. The rule behind the calls is not given here.

What was measured:
[1] = Binding affinity to recombinant Plasmodium vivax NMT using GSNKSKPKDASQRRR-NH2 as substrate after 10 to 20 mins by CPM fluorescence assay
In short: (§1)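 Ki derived from enzyme IC50 by the Cheng–Prusoff equation, which corrects for the differing Michaelis constants of each NMT. Each IC50 is the mean of two or more determinations.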

[2] = molecular target: T1, Glycylpeptide N-tetradecanoyltransferase 1 (Homo sapiens, UniProt P30419); experiment: Binding affinity to human NMT1 after 10 to 20 mins by CPM fluorescence assay; in short: as §1
T1 sequence (P30419 whole entry): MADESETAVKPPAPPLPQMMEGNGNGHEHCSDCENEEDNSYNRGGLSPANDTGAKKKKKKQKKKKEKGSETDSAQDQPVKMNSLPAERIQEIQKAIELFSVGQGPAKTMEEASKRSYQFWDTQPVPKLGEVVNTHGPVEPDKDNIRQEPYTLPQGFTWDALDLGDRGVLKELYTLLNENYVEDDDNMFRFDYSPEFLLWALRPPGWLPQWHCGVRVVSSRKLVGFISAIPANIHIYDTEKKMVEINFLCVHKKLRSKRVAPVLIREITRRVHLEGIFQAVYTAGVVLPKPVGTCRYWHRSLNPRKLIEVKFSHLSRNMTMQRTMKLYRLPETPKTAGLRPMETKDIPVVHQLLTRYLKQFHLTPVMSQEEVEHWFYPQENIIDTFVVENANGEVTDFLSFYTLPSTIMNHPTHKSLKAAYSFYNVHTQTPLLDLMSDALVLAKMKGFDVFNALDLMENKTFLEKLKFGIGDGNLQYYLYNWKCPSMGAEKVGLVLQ

Plasmodium falciparum = experiment: Antiplasmodium activity against Chloroquine-sensitive later trophozoite form of Plasmodium falciparum 3D7 assessed as parasite growth inhibition after 48 hrs by FACS flow cytometric analysis; type: functional, organism-based; conditions: 3D7, 48 h
[3] = molecular target: Glycylpeptide N-tetradecanoyltransferase 1 (Homo sapiens) (UniProt P30419); experiment: Inhibition of human NMT1
[4] = molecular target: T2, Glycylpeptide N-tetradecanoyltransferase (Plasmodium falciparum (isolate 3D7), UniProt Q8ILW6); experiment: Binding affinity to Plasmodium falciparum NMT using GSNKSKPKDASQRRR-NH2 as substrate after 10 to 20 mins by CPM fluorescence assay; in short: as §1
T2 sequence (Q8ILW6 whole entry): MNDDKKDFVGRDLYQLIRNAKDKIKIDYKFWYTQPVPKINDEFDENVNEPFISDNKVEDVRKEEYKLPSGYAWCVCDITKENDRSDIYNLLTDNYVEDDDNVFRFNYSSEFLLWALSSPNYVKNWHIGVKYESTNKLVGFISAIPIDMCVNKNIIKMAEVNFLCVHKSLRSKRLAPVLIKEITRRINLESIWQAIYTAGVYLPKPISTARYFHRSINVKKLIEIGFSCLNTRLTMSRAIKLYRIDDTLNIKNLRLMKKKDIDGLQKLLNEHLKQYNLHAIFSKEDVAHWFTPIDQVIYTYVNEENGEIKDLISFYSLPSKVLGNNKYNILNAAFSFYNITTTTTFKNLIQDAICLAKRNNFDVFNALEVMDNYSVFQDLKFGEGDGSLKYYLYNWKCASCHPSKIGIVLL

SMILES	Ki [2]	inhibition activity call (active/not active) [3]	Ki [4]	Ki [1]	EC50 (Plasmodium falciparum)
CCOC(=O)c1oc2ccccc2c1OC1CCNCC1	> 100 µM	inactive	4.47 µM	1.74 µM	61.4 µM
CCOC(=O)c1oc2cccc(OC3CCNCC3)c2c1C	> 100 µM	inactive	13.6 µM	14.9 µM	–
CCOC(=O)c1sc2ccccc2c1OC1CCNCC1	> 100 µM	inactive	1.3 µM	1.32 µM	14.6 µM

More lines, main results first:

Ki [2]	inhibition activity call (active/not active) [3]	Ki [4]	SMILES	Ki [1]	EC50 (Plasmodium falciparum)
4.76 µM	Active	10.7 µM	O=C(NCc1ccccc1)c1sc2ccccc2c1OC1CCNCC1	1.32 µM	8.1 µM
–	Active	0.83 µM	COc1cccc(COC(=O)c2sc3ccccc3c2OC2CCNCC2)c1	–	2 µM
> 100 µM	inactive	> 100 µM	COc1cccc(CNC(=O)c2sc3ccccc3c2OC2CCNCC2)c1	2.7 µM	–
4.41 µM	Active	3.37 µM	O=C(OCc1ccccc1)c1sc2ccccc2c1OC1CCNCC1	2.16 µM	4.2 µM
